≈ marks a conversion by molar mass, not a printed value.
Tested on: Staphylococcus aureus
Assay: Minimum inhibitory concentration against staphylococcus aureus ATCC 6538
Type: functional
Procedure, shortened: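 Agar dilution: 1% stocks in 95% ethanol or water, serially diluted into nutrient agar (pH 6.8) to 1000, 100, 10 and 1 ppm. Plates were dried 30 min at 37 °C and spotted with ten drops of 24-h nutrient broth culture. Incubation was 48 h at 37 °C, in duplicate, with hexachlorophene as standard. MIC was the lowest level with no growth of any inoculum on either dish.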

MIC [µg/mL] | SMILES
1 (≈ 3.05 µM) | C=C(CCCCCCCC)C(=O)Nc1ccc(Cl)c(Cl)c1
100 (≈ 314 µM) | O=C(O)CCCCCCC(=O)Nc1ccc(Cl)c(Cl)c1
100 (≈ 333 µM) | O=C(O)CCCCC(=O)Nc1ccc(Cl)c([N+](=O)[O-])c1
1 (≈ 3.55 µM) | C=C(CCCCCC)C(=O)Nc1cc(Cl)ccc1O
100 (≈ 382 µM) | O=C(Cc1ccccc1)Nc1cc(Cl)ccc1O
10 (≈ 32.4 µM) | CCC(C(=O)Nc1ccc(Cl)c(Cl)c1)c1ccccc1 (centres undefined)
> 1000 | COC(=O)CCCCCCCCC(=O)Nc1ccc(Cl)c([N+](=O)[O-])c1
1000 (≈ 2970 µM) | CCCCCCCCCCCC(=O)Nc1cc([N+](=O)[O-])ccc1O
10 (≈ 36.5 µM) | CCCCCCC(=O)Nc1ccc(Cl)c(Cl)c1
> 1000 | O=C(O)CCC(=O)Nc1c(Cl)cccc1Cl
> 1000 | CCCc1ccc(S(=O)(=O)N(C)c2ccc(Cl)c(Cl)c2)cc1
10 (≈ 38.4 µM) | CCCCCC(=O)Nc1ccc(Cl)c(Cl)c1
1 (≈ 3.18 µM) | CCCCc1ccc(C(=O)Nc2cc([N+](=O)[O-])ccc2O)cc1
10 (≈ 35.1 µM) | CCCCCCC(=O)Nc1ccc(Cl)c([N+](=O)[O-])c1
> 1000 | O=C(O)CCCCCCCCC(=O)Nc1ccc(Cl)c(Cl)c1
10 (≈ 30.3 µM) | CCc1ccc(S(=O)(=O)Nc2ccc(Cl)c(Cl)c2)cc1
100 (≈ 394 µM) | C=C(CCCC)C(=O)Nc1cc(Cl)ccc1O
10 (≈ 30.6 µM) | O=C(Nc1cc([N+](=O)[O-])ccc1O)c1ccc(Cl)c(Cl)c1
1 (≈ 3.4 µM) | O=C(CCc1ccccc1)Nc1ccc(Cl)c(Cl)c1
10 (≈ 28.2 µM) | CCCc1ccc(S(=O)(=O)Nc2ccc(Cl)c([N+](=O)[O-])c2)cc1
1000 (≈ 3290 µM) | CCCCc1ccc(C(=O)Nc2cc(Cl)ccc2O)cc1
1 (≈ 3.18 µM) | C=C(CCCCCCC)C(=O)Nc1ccc(Cl)c(Cl)c1
1 (≈ 2.89 µM) | COC(=O)CCCCCCCC(=O)Nc1ccc(Cl)c(Cl)c1
10 (≈ 29 µM) | CCCCCCCCCCCC(=O)Nc1cc(Cl)cc(Cl)c1

MIC [µg/mL] | SMILES
10 (≈ 30.7 µM) | CC(C)c1ccc(S(=O)(=O)Nc2cc(Cl)ccc2O)cc1
10 (≈ 30.6 µM) | CCCCCCCCCC(=O)Nc1ccc(Cl)c([N+](=O)[O-])c1
> 1000 | COC(=O)CCCCCCCCC(=O)Nc1ccc(Cl)c(Cl)c1
100 (≈ 363 µM) | O=C(CCc1ccccc1)Nc1cc(Cl)ccc1O
100 (≈ 292 µM) | O=C(O)CCCCCCCC(=O)Nc1ccc(Cl)c([N+](=O)[O-])c1
1000 (≈ 3620 µM) | COC(=O)CCC(=O)Nc1ccc(Cl)c(Cl)c1
1000 (≈ 2690 µM) | O=S(=O)(Nc1ccc(Cl)c(Cl)c1)c1cc(Cl)ccc1Cl
10 (≈ 35.9 µM) | C=C(CCCCC)C(=O)Nc1cc([N+](=O)[O-])ccc1O
> 1000 | O=C(Nc1cc(Cl)ccc1O)c1ccc(Cl)c(Cl)c1
1 (≈ 3.31 µM) | CCCCCCCCC(=O)Nc1cc(Cl)cc(Cl)c1
1 (≈ 3.23 µM) | C=C(CCCCCCCC)C(=O)Nc1cc(Cl)ccc1O
10 (≈ 29.4 µM) | CCCCc1ccc(S(=O)(=O)Nc2cc(Cl)ccc2O)cc1
1 (≈ 3.07 µM) | CCCCCCCCCCCC(=O)Nc1cc(Cl)ccc1O
1 (≈ 3.22 µM) | C=C(CCCCCC)C(=O)Nc1ccc(Cl)c([N+](=O)[O-])c1
10 (≈ 33.7 µM) | C=C(CCCCC)C(=O)Nc1ccc(Cl)c([N+](=O)[O-])c1
10 (≈ 30.5 µM) | C=C(CCCCCCCC)C(=O)Nc1cc(Cl)cc(Cl)c1
1 (≈ 3.31 µM) | CCCCCCCCC(=O)Nc1ccc(Cl)c(Cl)c1
10 (≈ 27.5 µM) | O=[N+]([O-])c1ccc(O)c(NS(=O)(=O)c2ccc(Cl)c(Cl)c2)c1
> 1000 | CCCc1ccc(C(=O)Nc2cc(Cl)ccc2O)cc1
> 1000 | O=C(O)CCCCCCCCC(=O)Nc1ccc(Cl)c([N+](=O)[O-])c1
10 (≈ 39.1 µM) | CCCCCCC(=O)Nc1cc(Cl)ccc1O
1000 (≈ 3100 µM) | CCCCc1ccc(C(=O)Nc2ccc(Cl)c(Cl)c2)cc1
> 1000 | O=C(Cc1ccccc1)Nc1ccc(Cl)c(Cl)c1
> 1000 | CCc1ccc(C(=O)Nc2ccc(Cl)c(Cl)c2)cc1

MIC [µg/mL] | SMILES
10 (≈ 41.4 µM) | CCCCCC(=O)Nc1cc(Cl)ccc1O
1 (≈ 3.38 µM) | C=C(CCCCCCC)C(=O)Nc1cc(Cl)ccc1O
1 (≈ 3.36 µM) | CCCCCCCCCC(=O)Nc1cc(Cl)ccc1O
100 (≈ 290 µM) | CCCCCCCCCCCC(=O)Nc1ccc(Cl)c(Cl)c1
100 (≈ 318 µM) | COC(=O)CCCCC(=O)Nc1ccc(Cl)c([N+](=O)[O-])c1
1000 (≈ 2800 µM) | COC(=O)CCCCCCCC(=O)Nc1ccc(Cl)c([N+](=O)[O-])c1
10 (≈ 34.5 µM) | CCC(C(=O)Nc1cc(Cl)ccc1O)c1ccccc1 (centres undefined)
10 (≈ 32.4 µM) | CC(CC(=O)Nc1ccc(Cl)c(Cl)c1)c1ccccc1 (centres undefined)
10 (≈ 36.7 µM) | C=C(CCCC)C(=O)Nc1cc(Cl)cc(Cl)c1
10 (≈ 31.8 µM) | C=C(CCCCCCC)C(=O)Nc1cc(Cl)cc(Cl)c1
100 (≈ 304 µM) | O=C(O)CCCCCCC(=O)Nc1ccc(Cl)c([N+](=O)[O-])c1
> 1000 | CCCCCCCCCCCC(=O)Nc1ccc(Cl)c([N+](=O)[O-])c1
10 (≈ 29 µM) | CC(C)c1ccc(S(=O)(=O)Nc2ccc(Cl)c(Cl)c2)cc1
10 (≈ 27.9 µM) | CCCCc1ccc(S(=O)(=O)Nc2ccc(Cl)c(Cl)c2)cc1
1 (≈ 2.97 µM) | CCCc1ccc(S(=O)(=O)Nc2cc([N+](=O)[O-])ccc2O)cc1
1 (≈ 3.33 µM) | C=C(CCCCCC)C(=O)Nc1ccc(Cl)c(Cl)c1
10 (≈ 34.9 µM) | C=C(CCCCC)C(=O)Nc1ccc(Cl)c(Cl)c1
10 (≈ 39.6 µM) | CCCCCC(=O)Nc1cc([N+](=O)[O-])ccc1O
1000 (≈ 3450 µM) | O=C(O)CCCCC(=O)Nc1ccc(Cl)c(Cl)c1
1 (≈ 3.01 µM) | O=C(O)CCCCCCCC(=O)Nc1ccc(Cl)c(Cl)c1
100 (≈ 373 µM) | C=C(CCCCC)C(=O)Nc1cc(Cl)ccc1O
1 (≈ 2.95 µM) | C=C(CCCCCCCC)C(=O)Nc1ccc(Cl)c([N+](=O)[O-])c1
1000 (≈ 3820 µM) | O=C(O)CCC(=O)Nc1ccc(Cl)c(Cl)c1
> 1000 | CCCc1ccc(C(=O)Nc2ccc(Cl)c(Cl)c2)cc1

MIC [µg/mL] | SMILES
10 (≈ 37.1 µM) | CCCCCCCC(=O)Nc1cc(Cl)ccc1O
10 (≈ 36.9 µM) | CCCCCC(=O)Nc1ccc(Cl)c([N+](=O)[O-])c1
10 (≈ 31.6 µM) | CCCCCCCCCC(=O)Nc1ccc(Cl)c(Cl)c1
10 (≈ 27.9 µM) | CCC(C)c1ccc(S(=O)(=O)Nc2ccc(Cl)c(Cl)c2)cc1 (centres undefined)
10 (≈ 34 µM) | CCCCCCCCC(=O)Nc1cc([N+](=O)[O-])ccc1O
10 (≈ 31.6 µM) | Cc1ccc(S(=O)(=O)Nc2ccc(Cl)c(Cl)c2)cc1
> 1000 | CCCCCCc1ccc(C(=O)Nc2ccc(Cl)c(Cl)c2)cc1
10 (≈ 33.3 µM) | CCCc1ccc(C(=O)Nc2cc([N+](=O)[O-])ccc2O)cc1
> 1000 | O=C(Nc1ccc(Cl)c(Cl)c1)c1ccc(Cl)c(Cl)c1
1000 (≈ 2920 µM) | COC(=O)CCCCCCC(=O)Nc1ccc(Cl)c([N+](=O)[O-])c1
10 (≈ 31.6 µM) | CCCCCCCCCC(=O)Nc1cc(Cl)cc(Cl)c1
10 (≈ 36.7 µM) | C=C(CCCC)C(=O)Nc1ccc(Cl)c(Cl)c1
> 1000 | CCCc1ccc(S(=O)(=O)N(Cc2ccc(Cl)cc2)c2ccc(Cl)c(Cl)c2)cc1
1000 (≈ 3010 µM) | COC(=O)CCCCCCC(=O)Nc1ccc(Cl)c(Cl)c1
1000 (≈ 3620 µM) | COC(=O)CCC(=O)Nc1c(Cl)cccc1Cl
1 (≈ 2.96 µM) | C=C(CCCCCCCCCC)C(=O)Nc1cc(Cl)ccc1O
> 1000 | C=C(CCCCCCCCCC)C(=O)Nc1cc(Cl)cc(Cl)c1
10 (≈ 28.4 µM) | O=S(=O)(Nc1cc(Cl)ccc1O)c1ccc(Cl)c(Cl)c1
1000 (≈ 3290 µM) | COC(=O)CCCCC(=O)Nc1ccc(Cl)c(Cl)c1
> 1000 | C=C(CCCCCCCCCC)C(=O)Nc1ccc(Cl)c(Cl)c1
10 (≈ 38.4 µM) | CCCCCC(=O)Nc1cc(Cl)cc(Cl)c1
1 (≈ 3.08 µM) | C=C(CCCCCCC)C(=O)Nc1ccc(Cl)c([N+](=O)[O-])c1
